# Assays:
# [1] = tested on: OVCAR8-RFP cells xenografted IP; assay: OVCAR8-RFP IP xenograft; format: in vivo, mouse; conditions: for tumor burden: compared to DMSO
# [2] = tested on: MDA-MB-435; assay: Cell viability assay; format: cell-based, human; conditions: MDA-MB-435, 72 h, average
# In short: (§1)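 RPMI1640 (OVCAR3, OVCAR4, MDA-MB-435) or DMEM (OVCAR8, MDA-MB-231) was used, with 10% FBS and penicillin/streptomycin. Cells were STR-validated and kept below 20 passages. Cells were plated at 5000 per well overnight, then given test compound at final 0.95–250 nM (nine levels, 0.5% DMSO) for 72 h at 37 °C. Viability was read by CellTiter-Blue absorbance, and IC50 was taken relative to DMSO. Paclitaxel (0.39–100 nM) was the control, with three biological replicates.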
# [3] = tested on: OVCAR4; assay: 2D foci assay; format: cell-based, human; conditions: OVCAR4, 50 nM for 8 h, two weeks colony formation, relative to vehicle
# In short: (§2)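 Cells were seeded at 200 per 60 mm dish and left to attach overnight. They were then exposed for 8 h to test compound (50 nM), DMSO vehicle or paclitaxel (10 nM). Medium was replaced and cells grew drug-free for about two weeks (15 days). Colonies were fixed in 4% paraformaldehyde, stained with 0.05% crystal violet, imaged and counted. There were three biological replicates, compared with vehicle by Dunnett's test.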
# [4] = tested on: murine lymphoma L5178Y; conditions: mouse lymphoma cells (L5178Y); cited from earlier work
# [5] = tested on: OVCAR3; assay: Cell viability assay; format: cell-based, human; conditions: OVCAR3, 72 h, average
# In short: as §1
# [6] = tested on: OVCAR8 spheroids; assay: Spheroid viability assay; format: cell-based, human; conditions: read-out: IC50, spheroid viability, 7 days
# In short: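 OVCAR8 cells (5000 in 80 μL medium per well) were formed into spheroids in ultra-low-attachment round-bottom wells. Spheroids were treated for 7 days with test compound, DMSO vehicle or paclitaxel control. Viability was measured with CellTiter-Glo after 30 min shaking for lysis, read as luminescence. Dose–response curves were normalized to vehicle to give IC50. Data are mean ± SEM from three biological replicates.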
# [7] = tested on: OVCAR4; assay: Cell viability assay; format: cell-based, human
# In short: as §1
# [8] = tested on: OVCAR8; assay: 2D foci assay; format: cell-based, human; conditions: OVCAR8, 50 nM for 8 h, two weeks colony formation, relative to vehicle
# In short: as §2
# [9] = tested on: OVCAR8; assay: Cell viability assay; format: cell-based, human
# In short: as §1
# [10] = tested on: A2780 human ovarian cancer cell lines; conditions: cited from earlier work
# [11] = tested on: MDA-MB-231; assay: Cell viability assay; format: cell-based, human; conditions: MDA-MB-231, 72 h, average
# In short: as §1
SMILES,tumor burden ([1]; 0.5 mg/kg twice weekly),IC50 [2],foci formation [3],cytotoxic activity [4],IC50 [5],IC50 [6],cytotoxic activity [7],liver and organ gross morphology ([1]; 0.25 mg/kg in DMSO twice weekly for four weeks),tumor burden ([1]; 0.25 mg/kg twice weekly for four weeks),foci formation [8],cytotoxic activity [9],growth of cells [10],IC50 [11]
"CC(=O)O[C@H]1C(=O)[C@@]2(C)[C@H]([C@H](OC(=O)c3ccccc3)[C@]3(O)C[C@H](OC(=O)[C@H](O)[C@@H](NC(=O)c4ccccc4)c4ccccc4)C(C)=C1C3(C)C)[C@]1(OC(C)=O)CO[C@@H]1C[C@@H]2O [taxol, paclitaxel, reference compound]",reduced,,,,,,,,,,,,
CC(O)[C@@]12SS[C@]3(C(=O)N1C)[C@@H](O)C1([C@@]45c6ccccc6N[C@@H]4N4C(=O)[C@]6(C(C)O)SS[C@]4(C(=O)N6C)[C@H]5O)c4ccccc4N[C@@H]1N3C2=O (stereo partly shown) [verticillin D],,35.3 nM,completely abrogated foci formation,moderate cytotoxic activity,34.2 nM,1170 nM,nanomolar cytotoxic activity,gross morphological liver damage and fused organs,reduced,completely abrogated foci formation,nanomolar cytotoxic activity,inhibit the growth,12.2 nM
